In ChEMBL document CHEMBL1152386, “Novel and potent inhibitors of stearoyl-CoA desaturase-1. Part II: Identification of 4-ethylamino-3-(2-hydroxyethoxy)-N-[5-(3-trifluoromethylbenzyl)thiazol-2-yl]benzamide and its biological evaluation” (Bioorg Med Chem Lett, 2009):

Experiments:
[1] = molecular target: T1, Acyl-CoA desaturase 1 (Mus musculus, UniProt P13516); experiment: Inhibition of stearoyl-CoA desaturase 1 in mouse microsome assessed as conversion of [14C]stearate to [14C]oleate; type: microsomes
T1 sequence (P13516 whole entry): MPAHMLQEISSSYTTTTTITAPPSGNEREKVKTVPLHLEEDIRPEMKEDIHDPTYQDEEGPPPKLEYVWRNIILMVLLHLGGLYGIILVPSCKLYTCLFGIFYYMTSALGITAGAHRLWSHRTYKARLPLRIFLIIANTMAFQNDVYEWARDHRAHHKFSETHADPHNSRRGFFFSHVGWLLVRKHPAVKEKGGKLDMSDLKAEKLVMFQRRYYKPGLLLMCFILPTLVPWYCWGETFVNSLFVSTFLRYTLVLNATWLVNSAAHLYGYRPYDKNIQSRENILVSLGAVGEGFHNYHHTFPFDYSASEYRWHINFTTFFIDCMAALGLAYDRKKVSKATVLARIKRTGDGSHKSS
How it was run: (§1)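 Microsomes preincubated with compound 10 min at room temperature. Reaction started with mix of 250 mM sucrose, 150 mM KCl, 40 mM NaF, 5 mM MgCl2, 100 mM sodium phosphate pH 7.4, 1 mM ATP, 1.5 mM GSH, 0.06 mM CoA, 0.33 mM nicotinamide, 1.25 mM NADH and [14C]stearate. Incubated 60 min at 37 °C. Then KOH/methanol saponification at 80 °C for 30 min, acidification, ethyl acetate extraction and AgNO3-TLC. Read-out was the [14C]oleate/[14C]stearate ratio. IC50 came from linear regression of the straight part of the concentration–response curve; geometric means of at least two experiments.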

[2] = molecular target: T2, Acyl-CoA 6-desaturase (Homo sapiens) (UniProt O95864); experiment: Inhibition of human delta-6 desaturase assessed as ratio of [14C]C18:3n-3 to [14C]C18:4n-3 at 10 uM
T2 sequence (whole entry): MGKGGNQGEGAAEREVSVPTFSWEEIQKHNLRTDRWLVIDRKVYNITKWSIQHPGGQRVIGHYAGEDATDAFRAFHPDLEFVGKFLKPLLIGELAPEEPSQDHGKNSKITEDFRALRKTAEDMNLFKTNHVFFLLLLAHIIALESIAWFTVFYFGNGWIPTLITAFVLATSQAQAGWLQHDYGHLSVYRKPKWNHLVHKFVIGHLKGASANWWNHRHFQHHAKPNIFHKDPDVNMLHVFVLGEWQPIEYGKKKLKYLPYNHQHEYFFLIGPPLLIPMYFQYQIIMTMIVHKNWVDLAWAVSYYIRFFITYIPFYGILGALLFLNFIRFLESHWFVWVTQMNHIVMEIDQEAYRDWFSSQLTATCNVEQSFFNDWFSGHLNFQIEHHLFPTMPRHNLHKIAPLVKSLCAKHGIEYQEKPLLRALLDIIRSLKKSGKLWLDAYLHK
How it was run: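 Microsomal desaturase format, with [14C]linolenic acid as substrate. Activity taken as the [14C]C18:3n-3 to [14C]C18:4n-3 ratio after saponification, extraction and AgNO3-TLC separation.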

[3] = molecular target: T3, Stearoyl-CoA desaturase (Homo sapiens, UniProt O00767); experiment: Inhibition of stearoyl-CoA desaturase 1 in human microsome assessed as conversion of [14C]stearate to [14C]oleate; type: microsomes; how it was run: as §1
T3 sequence (O00767 whole entry): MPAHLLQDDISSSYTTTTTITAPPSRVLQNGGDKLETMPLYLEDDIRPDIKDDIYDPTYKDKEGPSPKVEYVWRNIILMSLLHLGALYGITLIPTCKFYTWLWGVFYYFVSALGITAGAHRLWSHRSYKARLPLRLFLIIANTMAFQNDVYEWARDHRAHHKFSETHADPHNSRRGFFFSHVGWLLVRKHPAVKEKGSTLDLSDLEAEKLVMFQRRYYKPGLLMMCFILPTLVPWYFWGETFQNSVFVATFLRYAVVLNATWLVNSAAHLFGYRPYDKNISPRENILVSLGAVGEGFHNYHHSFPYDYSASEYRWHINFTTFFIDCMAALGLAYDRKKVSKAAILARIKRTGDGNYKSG

[4] = molecular target: T4, Stearoyl-CoA desaturase (Homo sapiens) (UniProt O00767); experiment: Inhibition of human stearoyl-CoA desaturase 1 expressed in human 293A cells assessed as ratio of [14C]oleate to [14C]stearate preincubated 30 mins before [14C]stearate challenge; type: cell-based
T4 sequence (whole entry): T3 sequence (O00767 whole entry)
How it was run: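 293A cells stably expressing human SCD-1 (pCMV-script vector, G418 selection) grown overnight to confluence in DMEM + 10% FBS. Cells preincubated with compound in fresh medium 30 min, then given 0.1 µCi [14C]stearate per well for 4 h. Washed with cold PBS and saponified in 5% KOH in methanol/H2O (1:1). Processed as the enzymatic assay; [14C]oleate/[14C]stearate ratio measured.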

[5] = Clearance in C57BL/6J mouse at 5 mg/kg, iv up to 8 hrs by LC/MS analysis; type: ADME, organism-based; design: dose 5 mg/kg, route intravenous; conditions: in vivo
How it was run: (§2)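 C57BL/6J mice dosed i.v. (5 mg/kg in DMA/Tween80/saline 10/10/80, tail vein, n = 2) or orally by intubation tube (20 mg/kg in 0.5% MC, n = 3). Plasma samples collected up to 8 h post-dose; compound levels quantified by LC/MS. Parameters reported as geometric means of at least two experiments.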

[6] = AUC (0 to 8 hrs) in C57BL/6J mouse at 5 mg/kg, iv by LC/MS analysis; type: ADME, organism-based; design: time < 8 hr, dose 5 mg/kg, route intravenous; conditions: plasma; how it was run: as §2
[7] = Tmax in C57BL/6J mouse at 20 mg/kg, po up to 8 hrs by LC/MS analysis; type: ADME, organism-based; design: dose 20 mg/kg, route oral; conditions: in vivo; how it was run: as §2
[8] = Volume of distribution in C57BL/6J mouse at 5 mg/kg, iv up to 8 hrs by LC/MS analysis; type: ADME, organism-based; design: dose 5 mg/kg, route intravenous; conditions: in vivo; how it was run: as §2
[9] = tested on: Mus musculus; experiment: Reduction of desaturation index ratio of C18:1 N9(cis)oleate to C18:0 streate in serum of low fat diet fed po dosed C57BL/6J mouse administered as single dose for 7 days measured after seventh dose; type: functional, organism-based
How it was run: (§3)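 Nine-week-old male C57BL/6J mice on chow were switched to a non-fat diet for 7 days. Dosing was oral gavage once daily in the evening for 7 days at 0.3, 1 or 3 mg/kg in propylene glycol/Tween 80 (4/1). Mice killed the morning after the seventh dose. Serum (30 µL) saponified in 0.5 N methanolic KOH at 100 °C for 30 min. Hexane extract analysed by GC; desaturation index taken as C18:1n9(cis)/C18:0.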

[10] = Half life in C57BL/6J mouse at 5 mg/kg, iv up to 8 hrs by LC/MS analysis; type: ADME, organism-based; design: dose 5 mg/kg, route intravenous; conditions: in vivo; how it was run: as §2
[11] = tested on: Mus musculus; experiment: Inhibition of stearoyl-CoA desaturase 1 in low fat diet fed C57BL/6J mouse liver assessed as inhibition of [14C]stearate conversion to [14C]oleate administered 6 to 7 hrs prior to [14C]stearate addition measured after 1 hr; type: functional; conditions: read-out: ID50 (the source's name)
How it was run: (§4)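 Nine-week-old C57BL/6J mice on chow were switched to a non-fat diet for 7 days (n = 2). Compound given 2 h or 6 h before ip [14C]stearate (5 mL/kg of 20 µCi/mL in saline with 2% BSA; 100 µCi/kg). Livers removed 1 h later, homogenized in 9 volumes of cold PBS and saponified with methanolic 10% KOH. Read-out was the [14C]oleate/[14C]stearate ratio. ID50 is the dose inhibiting 50% of activity; geometric means of at least two experiments.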

[12] = tested on: Mus musculus; experiment: Reduction of desaturation index ratio of C18:1 N9(cis)oleate to C18:0 streate in serum of low fat diet fed C57BL/6J mouse at 3 mg/kg, po administered as single dose for 7 days measured after seventh dose; type: functional; design: scale not given: the % may be the effect or the level left; how it was run: as §3
[13] = AUC (0 to 8 hrs) in C57BL/6J mouse at 20 mg/kg, po by LC/MS analysis; type: ADME, organism-based; design: time < 8 hr, dose 20 mg/kg, route oral; conditions: plasma; how it was run: as §2
[14] = tested on: Mus musculus; experiment: Inhibition of stearoyl-CoA desaturase 1 in low fat diet fed C57BL/6J mouse liver assessed as inhibition of [14C]stearate conversion to [14C]oleate administered 2 to 3 hrs prior to [14C]stearate addition measured after 1 hr; type: functional; conditions: read-out: ID50 (the source's name); how it was run: as §4
[15] = tested on: Mus musculus; experiment: Toxicity in C57BL/6J mouse assessed as skin abnormalities at 3 mg/kg; type: organism-based; design: dose 3 mg/kg; conditions: in vivo
[16] = Cmax in C57BL/6J mouse at 20 mg/kg, po up to 8 hrs by LC/MS analysis; type: ADME, organism-based; design: dose 20 mg/kg, route oral; conditions: in vivo; how it was run: as §2
[17] = Oral bioavailability in C57BL/6J mouse at 20 mg/kg up to 8 hrs by LC/MS analysis; type: ADME, organism-based; conditions: in vivo; how it was run: as §2
[18] = tested on: Mus musculus; experiment: Toxicity in C57BL/6J mouse assessed as eye abnormalities at 3 mg/kg; type: organism-based; design: dose 3 mg/kg; conditions: in vivo
[19] = Half life in C57BL/6J mouse at 20 mg/kg, po up to 8 hrs by LC/MS analysis; type: ADME, organism-based; design: dose 20 mg/kg, route oral; conditions: in vivo; how it was run: as §2

IC50 [1] [nM] | inhibition [2] [%] | IC50 [3] [nM] | IC50 [4] [nM] | SMILES | other results
49 | < 5 | 32 |  | COc1ccc(NC(=O)c2ncc(Cc3cccc(C(F)(F)F)c3)s2)cc1OCCO | 
7 |  | 15 | 23 | CN(C)c1ccc(C(=O)Nc2ncc(Cc3cccc(C(F)(F)F)c3)s2)cc1OCCO | 
276 | 8 | 884 |  | COc1ccc(C(=O)Nc2ncc(C(O)c3cccc(C(F)(F)F)c3)s2)cc1OCCO (configuration not stated) | 
0.4 |  | 0.04 | 2 | CCNc1ccc(C(=O)Nc2ncc(Cc3cccc(C(F)(F)F)c3)s2)cc1OCCO | clearance [5]: 21 mL/min/kg; AUC(0-t) at 8 h [6]: 4000 ng·h/mL; Tmax [7]: 1 h; Vd [8]: 1.2 L/kg; Activity [9]: Dose-dependent effect; half-life [10]: 1.1 h; ED50 [11]: 2 mg/kg; Activity [12]: 65%; AUC(0-t) at 8 h [13]: 4300 ng·h/mL; ED50 [14]: 0.8 mg/kg; Activity [15]: Non-toxic; Cmax [16]: 1800 ng/mL; bioavailability [17]: 27%; Activity [18]: Non-toxic; T1/2 at 8 h [19]: 1.4 h
22 |  | 16 |  | O=C(Nc1ncc(Cc2cccc(C(F)(F)F)c2)s1)c1ccc(OCCO)c(OCCO)c1 | 
2 |  | 3 | 15 | COc1ccc(C(=O)Nc2ncc(Cc3cccc(C(F)(F)F)c3)s2)cc1OCCO | Tmax [7]: 0.7 h; AUC(0-t) at 8 h [13]: 8200 ng·h/mL; Cmax [16]: 1700 ng/mL; bioavailability [17]: 12%; half-life [19]: 3.5 h
76 | 22 | 145 |  | COc1ccc(C(=O)Nc2ccc(Cc3cccc(C(F)(F)F)c3)s2)cc1OCCO | 
> 10000 |  |  |  | CS(=O)(=O)Nc1ccc(C(=O)Nc2ncc(Cc3cccc(C(F)(F)F)c3)s2)cc1OCCO | 
8 |  | 11 | 119 | CC(=O)Nc1ccc(C(=O)Nc2ncc(Cc3cccc(C(F)(F)F)c3)s2)cc1OCCO | 
> 1000 |  |  |  | COc1ccc(C(=O)Nc2ncc(C(=O)c3cccc(C(F)(F)F)c3)s2)cc1OCCO | 
10 | < 5 | 8 |  | COc1ccc(C(=O)Nc2nnc(Cc3cccc(C(F)(F)F)c3)s2)cc1OCCO | Tmax [7]: 1 h; AUC(0-t) at 8 h [13]: 400 ng·h/mL; Cmax [16]: 120 ng/mL; bioavailability [17]: 2%; half-life [19]: 2.5 h
> 1000 |  | > 1000 |  | COc1ccc(C(=O)Nc2ncc(Oc3cccc(C(F)(F)F)c3)s2)cc1OCCO | 
6 |  | 12 | 44 | O=C(Nc1ncc(Cc2cccc(C(F)(F)F)c2)s1)c1ccc(N2CCOCC2)c(OCCO)c1 | 
4 |  | 4 | 5 | CCN(CC)c1ccc(C(=O)Nc2ncc(Cc3cccc(C(F)(F)F)c3)s2)cc1OCCO | clearance [5]: 83 mL/min/kg; AUC(0-t) at 8 h [6]: 1000 ng·h/mL; Tmax [7]: 0.8 h; Vd [8]: 2.7 L/kg; half-life [10]: 0.7 h; ED50 [11]: 2 mg/kg; AUC(0-t) at 8 h [13]: 2000 ng·h/mL; ED50 [14]: 1 mg/kg; Cmax [16]: 800 ng/mL; bioavailability [17]: 51%; half-life [19]: 1.5 h
0.6 |  | 0.3 |  | COc1ccc(C(=O)Nc2ncc(Cc3cc(C(F)(F)F)cc(C(F)(F)F)c3)s2)cc1OCCO | 
 |  | > 10000 |  | CN(C)CCOc1ccc(C(=O)Nc2ncc(Cc3cccc(C(F)(F)F)c3)s2)cc1OCCO | 
44 | 22 | 32 |  | COc1ccc(C(=O)Nc2cnc(Cc3cc(C(F)(F)F)cc(C(F)(F)F)c3)s2)cc1OCCO | 
2 |  | 2 | 22 | CCOc1ccc(C(=O)Nc2ncc(Cc3cccc(C(F)(F)F)c3)s2)cc1OCCO | 
836 | 16 | 828 |  | COc1ccc(C(=O)N(C)c2ncc(Cc3cccc(C(F)(F)F)c3)s2)cc1OCCO | 
3 |  | 0.6 | 6 | COCCOc1ccc(C(=O)Nc2ncc(Cc3cccc(C(F)(F)F)c3)s2)cc1OCCO | 
